The values below come from ChEMBL document CHEMBL1155931, “Sulfur-substituted naphthalimides as photoactivatable anticancer agents: DNA interaction, fluorescence imaging, and phototoxic effects in cultured tumor cells” (Bioorg Med Chem, 2008).

By IC50 is commonly meant the midpoint of a concentration-inhibition curve. Read a high IC50 as lower potency. One may read the ΔTm as the shift of the melting midpoint relative to a reference.

For test [1], the system named is MCF7. The experiment in a line: Antiproliferative activity against human MCF7 cells after 24 hrs of drug exposure followed by irradiation at 366 nanometer for 20 mins and subsequent incubation of 72 hrs in drug free media. The conditions noted are these: MCF7, light or radiation study. The format is functional, cell-based. The essentials:
(§1)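 Cells grown in MEM with 10% FCS at 37 °C, 5% CO2. Seeded for 48 h (HT-29) or 72 h (MCF-7) before drug. Graded concentrations were tested in six replicates. Continuous runs lasted 72 h (HT-29) or 96 h (MCF-7). Short runs used 24 h drug, then drug-free medium, optionally irradiated 20 min at 366 nm (4 W lamp, 5 cm). Biomass read by crystal violet. IC50 is the mean of ≥2 independent experiments.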

In test [2] the test system is DNA. The experiment in a line: Binding affinity to calf thymus DNA assessed as change in melting temperature at concentration of 0.1 [compound]/[DNA]. Format: nucleic-acid assay. The settings on record: Bos taurus. The essentials: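 CT DNA at 200 µM nucleotide with compound at 20 µM in 10 mM phosphate buffer, pH 7.2, 1% DMSO. Melting followed at 260 nm in 1 °C steps. Tm taken as the midpoint from first-derivative curves. ΔTm accurate within ±1 °C.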

Test [3] concerns MCF7. The experiment in a line: Antiproliferative activity against human MCF7 cells after 96 hrs by crystal violet staining. The format is functional, cell-based. The settings on record: MCF7, 96 h. Put shortly:
as §1

Test [4] deals with MCF7. The experiment in a line: Antiproliferative activity against human MCF7 cells after 24 hrs of drug exposure followed by 72 hrs incubation in drug free media. Format: functional, cell-based. Put shortly: as §1
Test [5] concerns Escherichia coli. The experiment in a line: Induction of photocleave of Escherichia coli pBR322 DNA after irradiation for 2 hrs at 265 nanometer. The settings on record: in the assay text read “365 nanometer” for “265 nanometer”. The essentials:
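pBR322 supercoiled plasmid (0.25 µg) in Tris–HCl pH 7.5 with compound at 50 µM (DMSO stock). Irradiated 2 h at 365 nm (8 W, 10 cm). Run on 1% agarose, ethidium bromide stain. Nicked/linear DNA quantified as percentage of total, mean of two experiments.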

In test [6] the test system is HeLa. The experiment in a line: Reduction of topoisomerase 2alpha protein level in human HeLa cells by Western blotting. Format: functional, cell-based.
Test [7] relates to HT-29. The experiment in a line: Antiproliferative activity against human HT29 cells after 72 hrs by crystal violet staining. The format is functional, cell-based. The settings on record: HT-29, 72 h. Put shortly: as §1
The test system of test [8] is HT-29. The experiment in a line: Antiproliferative activity against human HT29 cells after 24 hrs of drug exposure followed by 48 hrs incubation in drug free media. The format is functional, cell-based. The essentials: as §1
For test [9], the system named is HT-29. The experiment in a line: Antiproliferative activity against human HT29 cells after 24 hrs of drug exposure followed by irradiation at 366 nanometer for 20 mins and subsequent incubation of 48 hrs in drug free media. The conditions noted are these: HT-29, light or radiation study. Format: functional, cell-based. Put shortly:
as §1

The subject of test [10] is DNA. The experiment in a line: Binding affinity to calf thymus DNA assessed as decrease in helical B conformation at 245 nanometer wavelength by circular dichroism. The format is nucleic-acid assay. The settings on record: Bos taurus. Put shortly: (§2)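 CD spectra of CT DNA (200 µM nucleotide) after 60 min incubation with 20 µM compound. Recorded after equilibration, when ellipticity no longer changed. DNA concentration set by ε260 = 6600 M^-1 cm^-1.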
(In general: Circular dichroism is widely used to follow secondary structure.)

The subject of test [11] is DNA. The experiment in a line: Binding affinity to calf thymus DNA assessed as increase in base stacking at 275 nanometer wavelength by circular dichroism. The format is nucleic-acid assay. The conditions noted are these: Bos taurus. Put shortly: as §2

Structures are written as SMILES. Active and inactive are the calls of the source. No cut-off for these calls is given here.

In the case of `CN(C)CCN1C(=O)c2cccc3c(Sc4ccccc4N)ccc(c23)C1=O`, the IC50 in test [1] was 4.9 µM; in [3] it was 2.6 µM; in [4], 4.8 µM; in [7], 2.9 µM; in test [8] it was 2.8 µM; in test [9], 2.8 µM. Besides, in test [2], the ΔTm was 9 °C. Further, the result in test [5], in [6] and in [10] was Active.

Regarding `CCCCSc1ccc2c3c(cccc13)C(=O)N(CCN(C)C)C2=O`, the IC50 in test [1] worked out at 4 µM; in [3], 2.6 µM; in [4], 5.7 µM; in [7], 4.6 µM; in test [8], 4.3 µM; in test [9], 3 µM. Besides, in test [2], the ΔTm was found to be 8 °C. Moreover, the result in [5], in test [10] and in [11] was Active. For the same compound, the outcome in [6] was inactive.

For `CCSc1ccc2c3c(cccc13)C(=O)N(CCS)C2=O`, the IC50 in test [1], in test [3], in [4], in [8] and in test [9] was over 50 µM each time. Besides, the ΔTm in [2] was determined as 2 °C. The outcome in test [5] was Active.

Consider `CN(C)CCN1C(=O)c2cccc3cccc(c23)C1=O`, for which the IC50 in test [1] was 11.3 µM; in test [3], 4.5 µM; in [4] it was 11.6 µM; in test [7], 3.5 µM; in test [8] it was 7.2 µM; in test [9], 5.3 µM. In addition, the ΔTm in test [2] stood at 6 °C. The result in test [5] and in [6] was Active.

With `CN(C)CCN1C(=O)c2cccc3c(SCc4ccccc4)ccc(c23)C1=O`, the IC50 in test [1] is 1.7 µM; in test [3], 3.4 µM; in [4] it was 6.7 µM; in [7], 4.1 µM; in test [8], 4.8 µM; in test [9] it was 1.3 µM. Also, the ΔTm in test [2] worked out at 7 °C. Moreover, the result in [5], in [10] and in test [11] was Active. Also, in test [6], the outcome was inactive.

For `CCSc1ccc2c3c(cccc13)C(=O)N(CCN(C)C)C2=O`, the IC50 in test [1] is 4.3 µM; in test [3] it was 4.4 µM; in test [4], 4.5 µM; in test [7] it was 1.9 µM; in test [8], 2.2 µM; in test [9] it was 2.5 µM. Moreover, the ΔTm in test [2] was found to be 8 °C. The result in test [5], in test [6], in [10] and in test [11] was Active.

For the compound `CN(C)CCN1C(=O)c2cccc3c2c(cc2c4ccccc4sc32)C1=O`, the IC50 was 0.18 µM in test [1]; 0.2 µM in [3]; 0.17 µM in test [4]; 0.62 µM in test [7]; 0.23 µM in test [8]; 0.21 µM in test [9]. Besides, the outcome in test [6] was Active.

As for `CN(C)CCN1C(=O)c2cccc3c(Sc4nc5ccccc5s4)ccc(c23)C1=O`, the IC50 stood at 2.4 µM in test [1]; 2.7 µM in test [3]; 7.3 µM in test [4]; 4.4 µM in test [7]; 5.5 µM in test [8]; 1.8 µM in test [9]. In addition, the ΔTm in test [2] was determined as 3 °C. The outcome in test [5] and in test [6] was Active.
